A selection: hits, their analogues and other compounds. The true share with any hit is near 1.9%.
GRK2 aptamer HTS: compounds blocking aptamer binding on GRK2 – biochemical, human GRK2, bead flow cytometry, HTS, primary screen | FAM-aptamer displacement from GRK2 | inhibition of aptamer binding, % at 10 µM | 330,000 tested, 0.59% active;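 active = inhibition of aptamer binding above 40%, roughly 3 SD of noise, on plates passing a quality check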;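 also: median bead fluorescence of bound FAM aptamer so fluorescent compounds give negative values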
Target sequence (P25098 whole entry, looked up): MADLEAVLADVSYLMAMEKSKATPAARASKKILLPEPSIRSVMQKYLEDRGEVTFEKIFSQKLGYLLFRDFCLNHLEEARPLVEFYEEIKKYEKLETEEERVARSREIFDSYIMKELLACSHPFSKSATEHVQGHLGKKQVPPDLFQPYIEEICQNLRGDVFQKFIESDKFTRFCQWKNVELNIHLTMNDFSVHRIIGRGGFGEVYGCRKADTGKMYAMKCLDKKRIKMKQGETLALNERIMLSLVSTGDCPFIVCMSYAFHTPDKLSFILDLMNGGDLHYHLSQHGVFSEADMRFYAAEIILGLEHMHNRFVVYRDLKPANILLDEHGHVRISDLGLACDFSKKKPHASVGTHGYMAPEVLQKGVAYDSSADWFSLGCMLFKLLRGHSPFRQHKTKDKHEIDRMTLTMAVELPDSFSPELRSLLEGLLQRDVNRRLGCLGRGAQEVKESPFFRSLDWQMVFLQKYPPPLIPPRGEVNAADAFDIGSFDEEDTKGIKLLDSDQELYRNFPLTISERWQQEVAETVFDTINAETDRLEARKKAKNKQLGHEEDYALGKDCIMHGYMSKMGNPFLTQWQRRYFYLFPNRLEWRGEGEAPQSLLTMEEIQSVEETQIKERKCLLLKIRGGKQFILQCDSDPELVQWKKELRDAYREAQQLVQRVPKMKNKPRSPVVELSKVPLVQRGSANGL
SR-BI DiI-HDL act: activators of SR-BI mediated DiI-HDL uptake, primary screen, ldlA[mSR-BI] CHO cells, DiI fluorescence; 3 h; 100 = double the neutral-control signal; activation, % at 12.5 µM; 320,000 tested, 0.096% active; AID 504775, 2011;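 active = mean replicate activation of at least 60% and every replicate at or above 60%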;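 also: 0% = median plate neutral-control signal and 100% = twice that signal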
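System: LDL receptor-deficient CHO ldlA cells overexpressing murine SR-BI | Timing: 3 h uptake period with compound, 37 °C | Medium: HEPES-buffered (25 mM, pH 7.4) F12 plus 0.5% BSA | Dosing: Single-point compound dose | Signal: Bottom-read fluorescence, 550/595 nm | Read-out: Retained DiI signal reflecting DiI-HDL uptake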
Rin1 Abl inh: inhibitors of Rin1-Abl protein binding, primary screen, biochemical, TR-FRET | Tyrosine-protein kinase ABL1 (Homo sapiens) + Ras and Rab interactor 1 (Homo sapiens), … | inhibition, % at 7.35 µM | 360,000 tested, 0.4% active; in the data active = inhibition above about 5%, passing the limit was not always enough
SR-BI DiI inh: inhibitors of SR-BI mediated HDL lipid uptake, primary screen, ldlA[mSR-BI] cells, fluorescence, single point. Scavenger receptor class B member 1 (Mus musculus), Q61009. ldlA[mSR-BI] CHO cells, DiI-HDL uptake fluorescence, 3 h. inhibition, % at 12.5 µM. 320,000 tested, 0.96% active;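 active = mean replicate inhibition of at least 70% and a set share of replicates each scoring 70 or more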;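 also: 0% = median of neutral control wells and 100% = median of positive control wells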
GRK2 CP1: GRK2 aptamer-displacing inhibitors, retest, confirmation, biochemical, cherry pick 1, bead flow cytometry. shares compounds with GRK2 aptamer HTS. bead-bound GRK2, FAM-aptamer displacement. aptamer displacement, % at 10 µM. 2,000 tested, 4% active;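 active = aptamer displacement above 40%, near three times the noise of non-fluorescent compounds, on plates passing quality checks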;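 also: negative values mostly reflect intrinsic compound fluorescence rather than true enhancement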
Aptamer quench 1: fluorescent aptamer quenching in GRK2 counter-screen dose response | shares compounds with GRK2 aptamer HTS | Fluorescent RNA aptamer beads, flow cytometry; hits give high values | fluorescence change (kMESF span), kMESF (no concentration beside the values) | 110 tested, under 10 active | AID 504521;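 active = compounds whose bead fluorescence drops by more than 37 kMESF across the dose range, marking them as dye quenchers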
FAM quench CP1: quenches fluorescent RNA aptamer, GRK2 hit artifact | shares compounds with GRK2 aptamer HTS | Carboxyfluorescein RNA aptamer on beads, flow cytometry quenching; hits give low values | fluorescence response (% of DMSO), % at 10 µM | 2,000 tested, under 10 active;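 active = compounds that quench the bead-bound fluorescent RNA probe, cutting fluorescence to under half of the solvent control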;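 also: counterscreen run without GRK2 so only probe quenching by compound is measured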
GRK2 confirm 2: GRK2 aptamer-displacing inhibitors, hit retest, confirmation, biochemical, cherry pick 2, bead flow cytometry | inhibition of aptamer binding, % at 10 µM | 360 tested, under 10 active | shares compounds with GRK2 aptamer HTS | bead-bound GRK2, FAM-aptamer displacement;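 active = inhibition of aptamer binding above 40%, about triple the noise seen with nonglowing compounds, on plates passing quality control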;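 also: negative values mostly come from compounds that fluoresce themselves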
FAM quench CP2: counter-screen for GRK2 binding hits: quenchers of fluorescent RNA aptamer; shares compounds with GRK2 aptamer HTS; carboxyfluorescein RNA aptamer beads, flow cytometry quenching; hits give low values; fluorescence response vs DMSO, % at 10 µM; 360 tested, under 10 active; AID 588494;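 active = response vs DMSO under 50%, meaning signal dropped by over half, treated as fluorescence quencher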;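 also: labelled aptamer on streptavidin beads without GRK2 as a quench counter-screen; 100% = bead fluorescence of DMSO wells and lower means quenching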
FAM quench DR: quenchers of FAM-labeled RNA aptamer fluorescence, dose response, artefact control for GRK2 aptamer binding project, biochemical, powder set 1, flow cytometry. shares compounds with GRK2 aptamer HTS. Bead-bound FAM RNA aptamer fluorescence quenching; hits give low values. fluorescence ratio to DMSO, % at 11.1 µM. 35 tested, under 10 active. AID 588496, 2011;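 active = compounds that dim the fluorescent label, raw bead signal shifting by over 33 units between lowest and highest dose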
Active calls of the source: *; . = no result given.

SMILES	GRK2 aptamer HTS	SR-BI DiI-HDL act	Rin1 Abl inh	SR-BI DiI inh	GRK2 CP1	FAM quench CP1	others
O=C(CSc1nc2ccccc2[nH]1)N1CCN(S(=O)(=O)c2ccc(Cl)cc2)CC1	45.0*	11.2	-0.4	-11.2	1.8	96.0
COc1cccc(OC)c1NC(=O)c1ccc(-c2cc(Cl)ccc2Cl)o1	.	.	0.2	.	.	.
Cc1cc(O)ccc1-c1cccc2nccn12	.	.	-3.2	.	.	.
CC(CS(=O)(=O)c1ccc2c(c1)NC(=O)CS2)C(=O)NCc1ccccc1Cl (stereo not drawn)	99.0*	5.4	-0.9	-5.4	78.4*	94.5	Aptamer quench 1=-3.2;FAM quench DR=97.0
COc1ccc(/C=N/Nc2ncc(-c3ccccc3)cn2)c(OC)c1	0.0	-22.9	-0.9	22.9	.	.
O=C(O)c1ccc(N2C(=O)c3cccc4c(C(=O)O)ccc(c34)C2=O)cc1	70.0*	5.7	6.7	-5.7	29.9	107.2
Cc1c(NC(=O)Nc2ccccc2[N+](=O)[O-])c(=O)n(-c2ccccc2)n1C	13.0	-1.1	4.2	1.1	1.2	101.2
CC(C)CNc1ncnc2c1ncn2[C@H]1CN(Cc2ccc3c(c2)OCO3)C[C@@H](CO)O1	.	.	4.2	.	.	.
COc1ccc(CC(=O)Nc2cc3oc4ccccc4c3cc2OC)cc1	0.0	-49.7	-3.0	49.7	.	.
CN(CC(=O)NCc1ccc(F)cc1)Cc1cccc(Cl)c1	0.0	3.8	0.3	-3.8	.	.
CC1(C(=O)NCc2cccs2)Cc2c(-c3ccc(C(N)=O)cc3)ccnc2O1 (stereo not drawn)	.	.	2.9	.	.	.
COC(=O)CNc1n[nH]c(=S)[nH]c1=O	85.0*	22.8	-2.4	-22.8	-9.2	99.2
Cc1cccc(NC(=O)CCS(=O)(=O)c2ccccc2)n1	6.0	.	1.4	.	2.7	97.3
Cc1sc2nc(CN(Cc3ccccc3)C(=O)NC3CCCCC3)[nH]c(=O)c2c1C	30.0	-8.6	4.3	8.6	-1.7	100.8
CCC1CCCCN1Cc1nc2c(c(=O)n(C)c(=O)n2C)n1CCC(C)C (stereo not drawn)	4.0	20.8	3.0	-20.8	0.1	101.7
C(=Cc1c[nH]c2ccccc12)c1ccc2ccccc2n1	.	-62.4	-2.8	62.4	.	.
O=C(Nc1ccc(O)c(-c2nc3ccccc3s2)c1)c1cccs1	2.0	3.8	-61.6	-3.8	.	.
O=C(CCCN1C(=O)/C(=C\c2ccco2)SC1=S)Nc1ccc(O)cc1C(=O)O	45.0*	-2.3	-0.4	2.3	-18.5	93.1
Nc1nc(NCc2ccccc2)nc(NCCO)c1[N+](=O)[O-]	2.0	6.8	-2.9	-6.8	.	.
CC(NC(=O)C12CC3CC(CC(C3)C1)C2)C(=O)N/N=C/C1=C(N2CCOCC2)C(=C\c2cccc([N+](=O)[O-])c2)/CC1 (stereo not drawn)	0.0	-63.5	4.2	63.5	.	.
Cc1ccc(C(=O)Nc2cccc(C(F)(F)F)c2)cc1NC(=O)c1ccno1	1.0	-47.8	2.0	47.8	3.3	103.2
Cc1ccccc1COC(=O)c1cc([N+](=O)[O-])ccc1N1CCOCC1	0.0	-52.6	-3.6	52.5	.	.
Cc1ccc(NC(=O)CCCOc2ccccc2)cc1S(=O)(=O)N1CCOCC1	75.0*	-23.8	1.0	23.8	2.1	99.4
CC(C)C(C(=O)O)N1C(=O)/C(=C/C=C/c2ccco2)SC1=S (stereo not drawn)	95.0*	28.9	4.2	-28.9	55.0*	96.0	Aptamer quench 1=5.8
CC(=O)N1CCN(Cc2nc3cc(Cl)ccc3c(=O)[nH]2)CC1	87.0*	5.3	0.9	-5.3	42.1*	100.0	Aptamer quench 1=9.8;GRK2 confirm 2=-2.8;FAM quench CP2=96.0;FAM quench DR=102.0
SMILES	GRK2 aptamer HTS	SR-BI DiI-HDL act	Rin1 Abl inh	SR-BI DiI inh	GRK2 CP1	FAM quench CP1	others
CC1(C)CC(NC(=S)NC2CC2)CC(C)(C)N1	69.0*	15.9	1.9	-15.9	0.5	97.8
CCc1nnc(NC(=O)c2cccc(S(=O)(=O)N3CCCCC3)c2)s1	95.0*	-10.6	0.3	10.6	.	.	GRK2 confirm 2=-8.8;FAM quench CP2=99.0
O=C(NCC(F)(F)F)c1ccc(S(=O)(=O)Nc2ccccc2N2CCCC2)cc1	89.0*	-19.3	-1.3	19.3	21.0	117.3
CC1(C(=O)NS(=O)(=O)c2cccc(F)c2)CCN1C(=O)C1(c2ccc(Cl)cc2)CCC1 (stereo not drawn)	.	.	-0.3	.	.	.
O=C1CC(c2cccs2)c2cc3c(cc2N1)OCCO3 (stereo not drawn)	1.0	3.9	0.4	-3.9	.	.
Cc1ccc(CSc2nc3ccncc3[nH]2)cc1	78.0*	38.0	0.0	-38.0	0.7	100.4
CN1CCOc2c1cnn(CCO)c2=O	.	.	-0.7	.	.	.
CC(=O)c1cccc(NC(=O)CCc2nc3sc4c(c3c(=O)[nH]2)CCCC4)c1	0.0	-1.3	2.4	1.3	.	.
CCc1c(C)nc2ncnn2c1N1CCCC(C(=O)NCc2cccs2)C1 (stereo not drawn)	51.0*	19.0	2.8	-19.0	-0.4	99.2
Cc1ccc(S(=O)(=O)n2cccc2/C=C/[N+](=O)[O-])cc1	.	.	3.7	.	.	.
CN(Cc1ccccc1)C(=O)CCS(=O)(=O)c1ccc2c(c1)NC(=O)CS2	5.0	6.9	-1.0	-6.9	.	.	GRK2 confirm 2=5.3;FAM quench CP2=100.0
CC(C)Nc1nc(NCc2ccccc2)c2sccc2n1	.	.	1.4	.	.	.
C=C(C)C(=O)Nc1cccc(C2=NOC3(C2)C[C@@H](C(N)=O)N(C(=O)CCCCC)C3)c1 (stereo partly drawn)	98.0*	-12.2	.	12.2	90.1*	98.5	Aptamer quench 1=-0.2
CC1(C)Cc2ccccc2-c2nnc(-c3cccnc3)n21	100.0*	50.6	-0.8	-50.6	.	.	GRK2 confirm 2=-7.6;FAM quench CP2=97.0
O=C1NC(=S)S/C1=C\c1ccc(SCc2ccccc2)o1	46.0*	36.0	3.6	-36.0	20.7	96.6

Assay outcomes (PubChem BioAssay)
